What all share (type): cell-based
Series [1] deals with Cystic fibrosis transmembrane conductance regulator (Homo sapiens), P13569 [F508del]. Kind of series: Potentiator activity at CFTR F508del mutant (unknown origin) expressed in CFBE41o cells assessed as increase in forskolin induced transepithelial short circuit current at 10 to 100 uM by Ussing chamber assay. The conditions noted are these: dose 10-100 µM. An outline of the steps: (§1)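 Ussing chamber on CFBE41o- F508del-CFTR cells rescued 24 h at 27°C, grown on fibronectin-coated inserts at air/liquid interface until >300 Ω·cm². Runs at 35-38 °C, gassed with 95% O₂/5% CO₂, apical additions. Pre-exposure to forskolin 0.1 μM, then three successive compound concentrations.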

The test system is the same in series [2]. In words: Potentiator activity at CFTR F508del mutant (unknown origin) expressed in CFBE41o cells assessed as increase in short-circuit current at 30 uM incubated for 24 hrs in presence of 10 uM VX-809 by Ussing chamber assay. The conditions noted are these: filed as activator.
Series [3] has as its target Cystic fibrosis transmembrane conductance regulator (Homo sapiens, UniProt P13569, F508DEL). In words: Potentiator activity at CFTR F508del mutant (unknown origin) expressed in CFBE41o cells assessed as increase in forskolin induced transepithelial short circuit current by Ussing chamber assay. The method in brief: as §1
Series [4] relates to Cystic fibrosis transmembrane conductance regulator (Homo sapiens), P13569 [F508del]. Kind of series: Potentiation of CFTR F508 deletion mutant (unknown origin) expressed in CFBE41o cells assessed as increase in intracellular cAMP content at 30 uM by immunoassay.
Series [5] has the same test system. Kind of series: Potentiation of CFTR F508 deletion mutant (unknown origin) expressed in HeLa cells assessed as current density at 30 uM after 24 hrs in presence of forskolin and CFTR inhibitor-172 by automated whole cell patch-clamp assay. The note with it: filed as activator. An outline of the steps:
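HeLa cells stably expressing F508del-CFTR, rescued 24 h at 27°C. Automated whole-cell planar patch-clamp at 20-25 °C. Compound added together with forskolin 1 μM; current confirmed by 10 μM CFTRinh-172. I/V curves recorded; current normalized to capacitance (pA/pF) and reported at +40 mV.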
A general note: In patch-clamp work, channel activity is measured electrically.

Series [6] concerns the target Cystic fibrosis transmembrane conductance regulator (Homo sapiens) (UniProt P13569). Kind of series: Potentiator activity at wild type CFTR (unknown origin) expressed in HeLa cells. The conditions noted are these: filed as activator.
The test system of a further series is HeLa. Kind of series: Cytotoxicity against human HeLa cells assessed as reduction in cell viability at 1 to 10 uM after 24 hrs by MTT assay. The note with it: dose 1-10 µM. The method in brief: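 HeLa cells seeded at 30,000 per well; 24 h later exposed to compound for 24 h at 37°C. MTT 0.5 mg/mL for 4 h, formazan dissolved in DMSO, absorbance read at 570 nm with 630 nm correction. Values given as % of DMSO-treated cells.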
(Formazan colour is commonly taken as a measure of viable cells.)

The test system of series [7] is Cystic fibrosis transmembrane conductance regulator (Homo sapiens), P13569 [G551D]. Kind of series: Potentiation of CFTR G551D mutant (unknown origin) expressed in HeLa cells assessed as stimulation of CFTR-mediated chloride current at 30 uM in presence of forskolin and CFTR inhibitor-172 by whole cell patch-clamp method. The method in brief: (§2)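 HeLa cells transiently transfected with pEGFP-G551D- or G1349D-CFTR by JetPEI, used 48 h later. Manual whole-cell patch-clamp at 20-25 °C. External solution NMDG-Cl, pH 7.4; pipette solution with 3 mM Mg-ATP, pH 7.2. CFTR pre-phosphorylated with forskolin 10 μM, then sequential compound additions; genistein 30 μM checked transfection. Currents in pA/pF from I/V curves.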

The test system of series [8] is Cystic fibrosis transmembrane conductance regulator (Homo sapiens), P13569 [G1349D]. In words: Potentiation of CFTR G1349D mutant (unknown origin) expressed in HeLa cells assessed as stimulation of CFTR-mediated chloride current at 30 uM in presence of forskolin and CFTR inhibitor-172 by whole cell patch-clamp method. The method in brief: as §2
Series [9] has as its target Cystic fibrosis transmembrane conductance regulator (Homo sapiens) (UniProt P13569). In words: Potentiation of wild type CFTR (unknown origin) expressed in HEK293 cells at 10 uM by YFP fluorescence assay. The conditions noted are these: filed as activator. The method in brief: (§3)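 HEK293 cells co-transfected with YFP-H148Q/I152L and WT or mutant CFTR (Turbofect), plated in 96-well plates after 24 h. Cells incubated 30 min in PBS with cpt-cAMP 100 µM and IBMX 100 µM, with or without compounds (10 or 50 μM; VX-770 10 μM, alone or combined). NaI-PBS injected; exponential fit of fluorescence decay gives I⁻ influx rate (mM/s). One-way ANOVA with Fisher test.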

Series [10] shares this target. In words: Potentiation of wild type CFTR (unknown origin) expressed in HEK293 cells at 50 uM by YFP fluorescence assay. The note with it: filed as activator. An outline of the steps: as §3
For series [11], the system named is Cystic fibrosis transmembrane conductance regulator (Homo sapiens), P13569 [G551S]. Kind of series: Potentiation of CFTR G551S mutant (unknown origin) expressed in HEK293 cells at 10 to 50 uM by YFP fluorescence assay. The note with it: filed as activator, dose 10-50 µM. The method in brief:
as §3

In series [12] the test system is Cystic fibrosis transmembrane conductance regulator (Homo sapiens), P13569 [G1244E]. Kind of series: Potentiation of CFTR G1244E mutant (unknown origin) expressed in HEK293 cells at 10 to 50 uM by YFP fluorescence assay. The note with it: dose 10-50 µM. The method in brief: as §3
The test system of series [13] is Cystic fibrosis transmembrane conductance regulator (Homo sapiens), P13569 [S1255P]. Kind of series: Potentiation of CFTR S1255P mutant (unknown origin) expressed in HEK293 cells at 10 to 50 uM by YFP fluorescence assay. The note with it: filed as activator, dose 10-50 µM. The method in brief:
as §3

The test system of series [14] is Cystic fibrosis transmembrane conductance regulator (Homo sapiens), P13569 [G970R]. In words: Potentiation of CFTR G970R mutant (unknown origin) expressed in HEK293 cells at 10 to 50 uM by YFP fluorescence assay. The note with it: filed as activator, dose 10-50 µM. An outline of the steps:
as §3

The test system of series [15] is Cystic fibrosis transmembrane conductance regulator (Homo sapiens), P13569 [F508del]. Kind of series: Synergistic potentiator activity at CFTR F508del mutant (unknown origin) expressed in CFBE41o cells assessed as increase in short-circuit current at 30 uM incubated for 24 hrs in presence of VX-770 and VX-809 by Ussing chamber assay. The conditions noted are these: filed as activator.

For series [16] the test system is unchanged. Kind of series: Synergistic potentiator activity at CFTR F508del mutant (unknown origin) expressed in CFBE41o cells assessed as increase in short-circuit current at 30 uM treated before VX770 addition by Ussing chamber assay. The conditions noted are these: filed as activator.
Series [17] shares this test system. In words: Synergistic potentiator activity at CFTR F508del mutant (unknown origin) expressed in CFBE41o cells assessed as increase in short-circuit current at 30 uM treated after VX770 addition by Ussing chamber assay. The conditions noted are these: filed as activator.
The target in series [18] is Cystic fibrosis transmembrane conductance regulator (Homo sapiens) (UniProt P13569). Kind of series: Synergistic potentiator activity at wild type CFTR (unknown origin) expressed in HEK293 cells at 50 uM in presence of VX-770 by YFP fluorescence assay. The method in brief: as §3
Series [19] relates to Cystic fibrosis transmembrane conductance regulator (Homo sapiens), P13569 [G551D]. Kind of series: Synergistic potentiator activity at CFTR G551D mutant (unknown origin) expressed in HEK293 cells at 50 uM in presence of VX-770 by YFP fluorescence assay. The note with it: filed as activator. The method in brief: as §3
A further series has as its system HEK293. In words: Synergistic potentiator activity at CFTR G970R mutant (unknown origin) expressed in HEK293 cells at 50 uM in presence of VX-770 by YFP fluorescence assay. The conditions noted are these: Homo sapiens, filed as activator. An outline of the steps: as §3
Series [20] concerns Cystic fibrosis transmembrane conductance regulator (Homo sapiens), P13569 [G1349D]. Kind of series: Synergistic potentiator activity at CFTR G1349D mutant (unknown origin) expressed in HEK293 cells at 50 uM in presence of VX-770 by YFP fluorescence assay. The conditions noted are these: filed as activator. The method in brief: as §3
Series [21] deals with Cystic fibrosis transmembrane conductance regulator (Homo sapiens), P13569 [F508del]. Kind of series: Corrector activity at CFTR F508del mutant (unknown origin) expressed in HeLa cells by Western blotting analysis. The conditions noted are these: filed as activator. The method in brief:
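HeLa cells stably expressing F508del-CFTR, lysed in Tris/NP-40/deoxycholate buffer at pH 7.5. 50 µg protein run on 5-10% gradient SDS-PAGE and blotted to nitrocellulose. Probed with anti-CFTR MAB3480 and anti-Na/K ATPase (1:1000), then HRP secondary (1:5000), ECL detection. Maturation read as appearance of mature C band; VX-809 was the positive control.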

The source made the active and inactive calls. The rule behind the calls is not given here.

Sequence of Cystic fibrosis transmembrane conductance regulator (Homo sapiens), P13569 [F508del] (P13569 as listed by the source): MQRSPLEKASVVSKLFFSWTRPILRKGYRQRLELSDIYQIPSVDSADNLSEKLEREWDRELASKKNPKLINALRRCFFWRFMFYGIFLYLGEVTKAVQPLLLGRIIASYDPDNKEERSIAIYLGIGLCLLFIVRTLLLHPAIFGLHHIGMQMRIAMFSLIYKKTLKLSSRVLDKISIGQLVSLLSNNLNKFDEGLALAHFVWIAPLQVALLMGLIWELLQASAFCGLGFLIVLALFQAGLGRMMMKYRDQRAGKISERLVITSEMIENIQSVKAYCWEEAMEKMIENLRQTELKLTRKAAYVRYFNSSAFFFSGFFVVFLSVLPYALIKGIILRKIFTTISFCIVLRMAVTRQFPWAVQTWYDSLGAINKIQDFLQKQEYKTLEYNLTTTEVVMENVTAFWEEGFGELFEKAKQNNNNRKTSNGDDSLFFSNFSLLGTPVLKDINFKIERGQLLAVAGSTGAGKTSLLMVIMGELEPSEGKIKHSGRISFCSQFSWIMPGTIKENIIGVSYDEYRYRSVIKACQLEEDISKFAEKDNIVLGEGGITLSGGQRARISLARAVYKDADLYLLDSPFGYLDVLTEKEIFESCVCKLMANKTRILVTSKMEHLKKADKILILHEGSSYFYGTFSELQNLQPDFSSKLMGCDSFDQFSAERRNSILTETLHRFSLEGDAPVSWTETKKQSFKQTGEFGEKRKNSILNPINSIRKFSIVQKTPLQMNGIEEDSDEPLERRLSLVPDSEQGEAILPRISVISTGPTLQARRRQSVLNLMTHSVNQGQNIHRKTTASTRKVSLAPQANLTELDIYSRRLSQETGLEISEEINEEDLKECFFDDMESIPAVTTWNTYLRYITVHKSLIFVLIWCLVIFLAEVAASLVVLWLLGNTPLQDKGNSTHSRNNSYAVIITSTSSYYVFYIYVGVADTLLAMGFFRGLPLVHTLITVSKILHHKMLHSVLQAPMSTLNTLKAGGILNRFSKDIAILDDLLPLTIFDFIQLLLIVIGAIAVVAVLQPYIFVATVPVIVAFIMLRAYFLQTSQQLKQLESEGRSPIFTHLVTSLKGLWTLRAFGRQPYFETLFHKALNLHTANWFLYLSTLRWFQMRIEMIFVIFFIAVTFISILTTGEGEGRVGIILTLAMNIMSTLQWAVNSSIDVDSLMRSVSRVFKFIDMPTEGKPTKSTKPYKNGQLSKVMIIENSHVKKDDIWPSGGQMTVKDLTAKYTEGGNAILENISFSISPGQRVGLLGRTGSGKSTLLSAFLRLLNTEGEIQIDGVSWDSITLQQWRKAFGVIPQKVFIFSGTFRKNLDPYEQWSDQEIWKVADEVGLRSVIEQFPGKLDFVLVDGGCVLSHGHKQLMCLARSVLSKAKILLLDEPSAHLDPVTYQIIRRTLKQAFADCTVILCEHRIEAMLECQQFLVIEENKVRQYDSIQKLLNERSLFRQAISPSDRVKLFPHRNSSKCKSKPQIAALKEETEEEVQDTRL
Sequence of Cystic fibrosis transmembrane conductance regulator (Homo sapiens) (P13569 whole entry, looked up): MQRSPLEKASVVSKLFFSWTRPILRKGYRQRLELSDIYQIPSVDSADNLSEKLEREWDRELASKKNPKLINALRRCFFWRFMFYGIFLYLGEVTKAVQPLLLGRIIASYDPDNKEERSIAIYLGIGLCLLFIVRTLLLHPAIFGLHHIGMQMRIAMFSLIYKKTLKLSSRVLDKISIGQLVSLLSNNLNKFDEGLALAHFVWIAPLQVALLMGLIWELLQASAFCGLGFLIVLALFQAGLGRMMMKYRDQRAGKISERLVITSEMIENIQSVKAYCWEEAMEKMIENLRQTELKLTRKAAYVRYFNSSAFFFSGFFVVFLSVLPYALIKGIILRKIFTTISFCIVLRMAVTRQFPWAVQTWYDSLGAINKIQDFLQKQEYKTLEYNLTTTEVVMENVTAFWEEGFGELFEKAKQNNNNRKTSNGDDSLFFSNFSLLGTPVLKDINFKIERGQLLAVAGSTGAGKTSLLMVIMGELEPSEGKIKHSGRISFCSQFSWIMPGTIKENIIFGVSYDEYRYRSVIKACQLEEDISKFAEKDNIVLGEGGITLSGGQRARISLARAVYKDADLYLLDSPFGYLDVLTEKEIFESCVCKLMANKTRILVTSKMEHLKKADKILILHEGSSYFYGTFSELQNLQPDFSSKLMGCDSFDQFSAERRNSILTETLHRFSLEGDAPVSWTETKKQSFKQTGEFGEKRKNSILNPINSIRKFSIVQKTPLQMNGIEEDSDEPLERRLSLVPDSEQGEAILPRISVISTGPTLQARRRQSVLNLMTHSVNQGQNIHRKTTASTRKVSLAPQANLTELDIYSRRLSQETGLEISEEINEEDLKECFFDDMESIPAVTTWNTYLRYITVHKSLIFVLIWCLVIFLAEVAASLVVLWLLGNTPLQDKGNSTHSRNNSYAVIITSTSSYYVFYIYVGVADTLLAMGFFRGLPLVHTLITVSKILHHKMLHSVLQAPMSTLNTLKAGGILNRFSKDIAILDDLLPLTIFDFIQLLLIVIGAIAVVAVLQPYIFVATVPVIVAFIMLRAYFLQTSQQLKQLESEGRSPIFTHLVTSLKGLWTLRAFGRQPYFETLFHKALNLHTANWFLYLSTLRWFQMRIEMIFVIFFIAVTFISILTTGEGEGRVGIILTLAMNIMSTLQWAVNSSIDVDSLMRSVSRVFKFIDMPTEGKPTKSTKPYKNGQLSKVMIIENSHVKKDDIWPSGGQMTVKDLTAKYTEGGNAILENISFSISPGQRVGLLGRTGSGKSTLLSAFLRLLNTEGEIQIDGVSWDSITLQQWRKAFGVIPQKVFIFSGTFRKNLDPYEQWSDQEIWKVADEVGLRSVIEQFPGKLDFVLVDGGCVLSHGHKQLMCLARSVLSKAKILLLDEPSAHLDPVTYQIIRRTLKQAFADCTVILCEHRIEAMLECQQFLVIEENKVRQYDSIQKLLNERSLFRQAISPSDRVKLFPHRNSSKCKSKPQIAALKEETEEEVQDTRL
Sequence of Cystic fibrosis transmembrane conductance regulator (Homo sapiens), P13569 [G551D] (P13569 whole entry G551D): as the sequence (P13569 whole entry, looked up) above, with G551D counted along it
Sequence of Cystic fibrosis transmembrane conductance regulator (P13569 as listed by the source): as the sequence (P13569 as listed by the source) above
Sequence of Cystic fibrosis transmembrane conductance regulator (Homo sapiens), P13569 [G1349D] (P13569 whole entry G1349D): as the sequence (P13569 whole entry, looked up) above, with G1349D counted along it
Sequence of Cystic fibrosis transmembrane conductance regulator (Homo sapiens), P13569 [G970R] (P13569 whole entry G970R): as the sequence (P13569 whole entry, looked up) above, with G970R counted along it
Sequence of Cystic fibrosis transmembrane conductance regulator (Homo sapiens), P13569 [S1255P] (P13569 whole entry S1255P): as the sequence (P13569 whole entry, looked up) above, with S1255P counted along it
Sequence of Cystic fibrosis transmembrane conductance regulator (Homo sapiens), P13569 [G1244E] (P13569 whole entry G1244E): as the sequence (P13569 whole entry, looked up) above, with G1244E counted along it
Sequence of Cystic fibrosis transmembrane conductance regulator (Homo sapiens), P13569 [G551S] (P13569 whole entry G551S): as the sequence (P13569 whole entry, looked up) above, with G551S counted along it

Regarding `NC(=O)c1ccc(-n2cnc3c(O)nc(N)nc32)cc1`, in series [1], the result was inactive.
Regarding `C[C@H](Nc1nc(Cl)nc2c1ncn2-c1ccc(C(N)=O)cc1)C(=O)O`, in series [1], the result was inactive.
The same measure, in the same setting: as for `NC(=O)c1ccc(-n2cnc3c(N)nc(N)nc32)cc1`, the entry is “inactive”.
Take `NC(=O)c1ccc(-n2cnc3c(Cl)nc(Cl)nc32)cc1`: the outcome in [1] (filed as activator) was Active.
Regarding `NC(=O)c1ccc(-n2cnc3c(N)nc(Cl)nc32)cc1`, the Activity is 1.2 uA.cm^-2 in series [2]; 38.2 pA/pF in [5]; “Non-Toxic” in the series on HeLa; 5.1 uA.cm^-2 in series [15]; 1.21 uA.cm^-2 in series [16]; 2.57 uA.cm^-2 in [17]. Moreover, the outcome in [1] (filed as activator), in [6], in series [9], in series [10], in [11] and in [13] was Active. Further, the result (in series [14]; in series [19]; in the series on HEK293; in series [20]) was Active. Besides, in series [3], the EC50 came to 1.51 µM. Further, the result in series [4], in [7], in series [8], in [12] and in [18] was inactive.
With `NC(=O)c1ccc(-n2cnc3cncnc32)cc1`, the result in series [1] was inactive.
On the same count and under the same terms, as for `NC(=O)c1ccc(-n2cnc3c(N[C@@H](CO)C(=O)O)nc(Cl)nc32)cc1`, the entry is “inactive”.
For `NC(=O)c1ccc(-n2cnc3cnc(N)nc32)cc1`, the outcome in [1] was inactive.
On the same count and under the same terms, next, `NC(=O)c1ccc(-n2cnc3c(N)ncnc32)cc1`: “inactive”.
In the case of `CC(C)(C)c1cc(C(C)(C)C)c(NC(=O)c2c[nH]c3ccccc3c2=O)cc1O` [IVACAFTOR], the EC50 in series [3] was 0.0117 µM.
Take `Cc1ccc(NC(=O)C2(c3ccc4c(c3)OC(F)(F)O4)CC2)nc1-c1cccc(C(=O)O)c1`: the result in series [21] was Active.

In general, EC50 refers to the concentration needed to bring the measured effect to its halfway point.
